The record followed here is ChEMBL document CHEMBL1133470, “Synthesis and antiviral activity of oxaselenolane nucleosides” (J Med Chem, 2000).

Assay [1] concerns CCRF-CEM. Put plainly: In vitro cytotoxicity against CEM cells. In kind it is functional, cell-based, Homo sapiens.
Assay [2] relates to Human immunodeficiency virus 1. Put plainly: Antiviral activity against Immunodeficiency virus type-1 (HIV-1) in peripheral blood mononuclear cells. In kind it is functional, organism-based. In short, it runs like this:
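HIV-1 infection of human peripheral blood mononuclear (PBM) cells; EC50 reported in µM.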

In assay [3] the test system is Hepatitis B virus. The experiment in a line: Antiviral activity against Hepatitis B virus (HBV) in 2.2.15 cells. In kind it is functional, organism-based. The following applies: HepG2 2.2.15.
Assay [4] in a line: In vitro cytotoxicity against PBM cells. The format is functional, cell-based, Homo sapiens.
The test system of assay [5] is Vero. Put plainly: (§1) In vitro cytotoxicity against Vero cells. The format is functional, cell-based, Chlorocebus sabaeus.
The test system of assay [6] is CCRF-CEM. Put plainly: In vitro cytotoxicity againstCEM cells. The format is functional, cell-based. To be noted: Homo sapiens.
The test system of assay [7] is Vero. The assay is described as §1. In kind it is functional, cell-based. To be noted: Chlorocebus sabaeus.
The test system of assay [8] is Human immunodeficiency virus 1. The experiment in a line: (§2) Anti HIV activity against cloned FTC-sensitive mutant xxBRU HIV-1. The format is functional, organism-based.
Assay [9] has as its system Human immunodeficiency virus 1. The experiment in a line: (§3) Anti HIV activity against cloned FTC/3TC-resistant mutant M184V HIV-1. In kind it is functional, organism-based.
In assay [10] the test system is Human immunodeficiency virus 1. The description is as §2. In kind it is functional.
Assay [11] concerns Human immunodeficiency virus 1. Described as §3. In kind it is functional.
A short description of assay [12]: Fold increase expressed as ratio of EC50 from M184V virus to that from xxBRU virus. The format is functional.
A short description of assay [13]: Fold increase expressed as ratio of EC90 from M184V virus to that from xxBRU virus. The format is functional.

For orientation: IC50 means the midpoint of a concentration-inhibition curve. High values mean lower potency, low ones higher potency. As a reminder, the EC50 is the concentration that produces a half-maximal response. As for `Cc1cn([C@H]2C[Se][C@@H](CO)O2)c(=O)[nH]c1=O`, the IC50 in assay [1] (Homo sapiens, CCRF-CEM) is more than 100 µM; in assay [4] (Homo sapiens, PBMC) it was more than 100 µM; in assay [5] (Chlorocebus sabaeus, Vero), more than 100 µM. In addition, the EC50 in assay [2] (Human immunodeficiency virus 1) and in assay [3] was more than 10 µM each time.

For `Nc1ccn([C@@H]2C[Se][C@@H](CO)O2)c(=O)n1`, the IC50 in assay [1] (Homo sapiens, CCRF-CEM) is more than 100 µM; in assay [4] (Homo sapiens, PBMC) it was more than 100 µM; in [5] (Chlorocebus sabaeus, Vero) it was more than 100 µM. The half-maximal effective concentration (EC50) in assay [2] (Human immunodeficiency virus 1) is more than 100 µM.

On to `OC[C@H]1O[C@@H](n2cnc3c(O)ncnc32)C[Se]1`, for which the IC50 in [1] (Homo sapiens, CCRF-CEM) was more than 100 µM; in assay [4] (Homo sapiens, PBMC), more than 100 µM; in assay [5] (Chlorocebus sabaeus, Vero) it was more than 100 µM. Further, the results for the concentration for a half-maximal effect (EC50) in assay [2] (Human immunodeficiency virus 1) and in [3] were more than 100 µM and more than 10 µM, respectively.

For `Cc1cn([C@@H]2C[Se][C@@H](CO)O2)c(=O)[nH]c1=O`, the IC50 is more than 100 µM in [1] (Homo sapiens, CCRF-CEM); more than 100 µM in [4] (Homo sapiens, PBMC); more than 100 µM in [5] (Chlorocebus sabaeus, Vero). Further, the EC50 in assay [2] (Human immunodeficiency virus 1) is more than 100 µM; in assay [3] it was more than 10 µM.

As to `O=c1ccn([C@H]2C[Se][C@@H](CO)O2)c(=O)[nH]1`, the IC50 in assay [6] is more than 100 µM; in assay [4] (Homo sapiens, PBMC) it was more than 100 µM; in assay [7], more than 100 µM. Besides, the figures for the EC50 in assay [2] (Human immunodeficiency virus 1) and in assay [3] were more than 100 µM and more than 10 µM, respectively.

For `Nc1ncnc2c1ncn2[C@@H]1C[Se][C@@H](CO)O1`, the IC50 in assay [1] (Homo sapiens, CCRF-CEM) was more than 100 µM; in assay [4] (Homo sapiens, PBMC) it was more than 100 µM; in assay [5] (Chlorocebus sabaeus, Vero), more than 100 µM. Moreover, the EC50 in assay [2] (Human immunodeficiency virus 1) was more than 100 µM; in assay [3], more than 10 µM.

Take `Nc1ncnc2c1ncn2[C@H]1C[Se][C@@H](CO)O1`: the IC50 in assay [1] (Homo sapiens, CCRF-CEM) was more than 100 µM; in [4] (Homo sapiens, PBMC), more than 100 µM; in [5] (Chlorocebus sabaeus, Vero), more than 100 µM. For the same compound, the figures for the EC50 in [2] (Human immunodeficiency virus 1) and in [3] were more than 50 µM and more than 10 µM, respectively.

Regarding `Nc1nc(O)c2ncn([C@@H]3C[Se][C@@H](CO)O3)c2n1`, the IC50 in assay [1] (Homo sapiens, CCRF-CEM) was more than 100 µM; in assay [4] (Homo sapiens, PBMC), more than 100 µM; in assay [5] (Chlorocebus sabaeus, Vero), more than 100 µM. Besides, the figures for the EC50 in assay [2] (Human immunodeficiency virus 1) and in assay [3] were more than 100 µM and more than 10 µM, respectively.

As to `OC[C@H]1O[C@H](n2cnc3c(O)ncnc32)C[Se]1`, the IC50 in assay [1] (Homo sapiens, CCRF-CEM) is more than 100 µM; in [4] (Homo sapiens, PBMC), more than 100 µM; in assay [5] (Chlorocebus sabaeus, Vero), more than 100 µM. The EC50 in assay [2] (Human immunodeficiency virus 1) was more than 100 µM; in assay [3], more than 10 µM.

As for `O=c1ccn([C@@H]2C[Se][C@@H](CO)O2)c(=O)[nH]1`, the IC50 in assay [1] (Homo sapiens, CCRF-CEM) was more than 100 µM; in assay [4] (Homo sapiens, PBMC) it was more than 100 µM; in assay [5] (Chlorocebus sabaeus, Vero) it was more than 100 µM. Moreover, the EC50 was 101 µM in assay [2] (Human immunodeficiency virus 1) and more than 10 µM in assay [3].

`Nc1nc(O)c2ncn([C@H]3C[Se][C@@H](CO)O3)c2n1`: the concentration for half-maximal inhibition (IC50) in assay [1] (Homo sapiens, CCRF-CEM) was more than 100 µM; in assay [4] (Homo sapiens, PBMC), more than 100 µM; in assay [5] (Chlorocebus sabaeus, Vero) it was more than 100 µM. The EC50 in assay [2] (Human immunodeficiency virus 1) was 28.9 µM; in [3], more than 10 µM.

For the compound `Nc1nc(=O)n([C@H]2C[Se][C@@H](CO)O2)cc1F` (racemic), the IC50 in assay [1] (Homo sapiens, CCRF-CEM) is more than 100 µM; in assay [4] (Homo sapiens, PBMC) it was more than 100 µM; in assay [5] (Chlorocebus sabaeus, Vero), more than 100 µM. Also, the EC50 in [2] amounted to 0.73 µM; in assay [3] it was 1.2 µM.

For orientation: EC90 means the concentration needed for an effect of 90%. As to `Nc1ccn([C@H]2C[Se][C@@H](CO)O2)c(=O)n1` (stereo in doubt; 9c), the IC50 in assay [1] (Homo sapiens, CCRF-CEM) was more than 100 µM; in assay [4] (Homo sapiens, PBMC), more than 100 µM; in assay [5] (Chlorocebus sabaeus, Vero), more than 100 µM. In addition, the EC50 in assay [8] came out at 1.84 µM; in [9], 108 µM; in [2] it was 2.7 µM; in assay [3] it was 1.2 µM. The EC90 in assay [10] is 6.9 µM; in assay [11], 337 µM. Further, the FI in assay [12] came out at 59; in assay [13], 49.

As for `Nc1nc(=O)n([C@@H]2C[Se][C@@H](CO)O2)cc1F` (stereo in doubt; 10d), the EC50 in [2] was 57.1 µM; in assay [3] it was more than 10 µM.

Consider `Nc1nc(=O)n([C@@H]2C[Se][C@@H](CO)O2)cc1F` (stereo in doubt; (+)), for which the EC50 in assay [2] was determined as 95.3 µM.

On to `Nc1nc(=O)n([C@H]2C[Se][C@@H](CO)O2)cc1F` (stereo in doubt; (+)), for which, in assay [2], the EC50 came to 41.9 µM.

As for `Nc1ccn([C@H]2C[Se][C@@H](CO)O2)c(=O)n1` (stereo in doubt; (+)), the IC50 in assay [1] (ccrf-cem), in assay [4] (pbm) and in assay [5] (vero) was 100 µM each time. Moreover, the EC50 is 8.62 µM in [8], 50 µM in [9] and 3.4 µM in [2]. In addition, the values for the EC90 in [10] and in assay [11] were 35.1 µM and 50 µM, respectively. Moreover, the FI in assay [12] is recorded as more than 6; in assay [13], more than 1.

As to `Nc1nc(=O)n([C@@H]2C[Se][C@@H](CO)O2)cc1F` (stereo in doubt; (-)), the IC50 in assay [1] (Homo sapiens, CCRF-CEM) is more than 100 µM; in assay [4] (Homo sapiens, PBMC), more than 100 µM; in assay [5] (Chlorocebus sabaeus, Vero), more than 100 µM. The compound further came in with an EC50 in assay [2] of 6.4 µM.

In turn, `Nc1nc(=O)n([C@H]2C[Se][C@@H](CO)O2)cc1F` (stereo in doubt; (-)) gave an EC50 in assay [2] of 0.2 µM.

With `Nc1ccn([C@H]2C[Se][C@@H](CO)O2)c(=O)n1` (stereo in doubt; (-)), the EC50 in assay [8] was 0.11 µM; in [9], more than 50 µM; in assay [2], 0.9 µM. The EC90 is 0.95 µM in assay [10] and more than 50 µM in assay [11]. Besides, the results for the FI in assay [12] and in [13] were more than 455 and more than 53, respectively.

On to `Nc1ccn([C@@H]2CS[C@H](CO)O2)c(=O)n1` [LAMIVUDINE], for which the IC50 in [1] (Homo sapiens, CCRF-CEM) is more than 100 µM; in [4] (Homo sapiens, PBMC), more than 100 µM; in [5] (Chlorocebus sabaeus, Vero), more than 100 µM. Further, the EC50 in [2] (Human immunodeficiency virus 1) was 0.07 µM; in assay [3], 0.008 µM.
